Source: ChEMBL document CHEMBL1145286, “Dual angiotensin II and endothelin A receptor antagonists: synthesis of 2'-substituted N-3-isoxazolyl biphenylsulfonamides with improved potency and pharmacokinetics” (2005)
The source made the active and inactive calls. No cut-off for these calls is given here.

How the values were obtained:
Type in all cases: functional
[1] = target: T1, Endothelin-1 receptor (Rattus norvegicus) (UniProt P26684); experiment: Endothelin pressor effect in rats after oral dose of 30 uM/kg
T1 sequence (whole entry): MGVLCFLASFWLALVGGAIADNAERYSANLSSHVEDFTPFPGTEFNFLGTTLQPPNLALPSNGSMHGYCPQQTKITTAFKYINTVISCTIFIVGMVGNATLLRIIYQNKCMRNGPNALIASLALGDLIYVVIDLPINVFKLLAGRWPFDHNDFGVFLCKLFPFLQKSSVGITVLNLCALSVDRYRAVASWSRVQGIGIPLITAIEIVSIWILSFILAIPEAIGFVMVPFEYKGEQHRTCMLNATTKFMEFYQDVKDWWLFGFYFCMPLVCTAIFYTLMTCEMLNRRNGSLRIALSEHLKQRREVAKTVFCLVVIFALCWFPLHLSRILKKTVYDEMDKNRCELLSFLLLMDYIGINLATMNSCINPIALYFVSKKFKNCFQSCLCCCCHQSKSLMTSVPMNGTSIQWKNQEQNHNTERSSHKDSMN
Procedure, shortened: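 Conscious normotensive rats; big endothelin-1 (1.0 nmol/kg iv) challenge after vehicle gave the control pressor response. Drug at 30 μmol/kg given po (or iv), then bET-1 re-challenge at various times after dosing. 6–8 rats per group.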

[2] = target: Angiotensin II receptor (AT-1) type-1 (Rattus norvegicus) (UniProt P29089+P25095); experiment: Angiotensin II pressor effect in rats after oral dose of 30 uM/kg
Procedure, shortened: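 Conscious rats given vehicle by gavage, then an iv bolus Ang II challenge as control pressor response; drug at 30 μmol/kg by oral gavage, Ang II re-challenge at intervals up to 240 min. 6–8 rats per dose. […]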

[3] = test system: Caco-2; experiment: Permeability in Caco-2 cell monolayer

Structure (SMILES)	Activity [1]	Activity [2]	Activity [3] [nm/s]
Cc1noc(NS(=O)(=O)c2ccccc2-c2ccc(-c3ncco3)cc2)c1C	9700 AUC units	inactive	–
CCCCC1=NC2(CCCC2)C(=O)N1Cc1ccc(-c2ccccc2S(=O)(=O)Nc2noc(C)c2C)c(COCC)c1	15800 AUC units	18600 AUC units	–
CCCCC1=NC2(CCCC2)C(=O)N1Cc1ccc(-c2ccccc2S(=O)(=O)Nc2noc(C)c2C)c(CCC)c1	13000 AUC units	16300 AUC units	–
CCCCC1=NC2(CCCC2)C(=O)N1Cc1ccc(-c2ccccc2S(=O)(=O)Nc2onc(C)c2C)c(COCC)c1	3900 AUC units	13900 AUC units	170
CCCCC1=NC2(CCCC2)C(=O)N1Cc1ccc(-c2ccccc2S(=O)(=O)Nc2onc(C)c2C)c(CN2CCC(C)(C)C2=O)c1 [BMS-248360]	7900 AUC units	5800 AUC units	30
CCCCC1=NC2(CCCC2)C(=O)N1Cc1ccc(-c2ccccc2-c2nnn[nH]2)cc1 [IRBESARTAN]	inactive	13500 AUC units	100
CCCCC1=NC2(CCCC2)C(=O)N1Cc1ccc(-c2ccccc2S(=O)(=O)Nc2onc(C)c2C)c(CCC)c1	8600 AUC units	15900 AUC units	240
